Results from ChEMBL document CHEMBL5724801, “EUbOPEN Chemogenomics Library - Multiplex” (2024).
“And” between values parts separate entries of the source, which are not always exact repeats. Equal entries are not always repeated.

System: U2OS
Assay: Multiplex assay against U2OS
Format: toxicity, cell-based
Conditions: human, 12 h, 1 µM, compound concentration 1 uM
In short: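 Per cents of healthy-nucleus cells form the tubulin, mitochondrial-mass and membrane-permeability phenotype values. Live cells were stained at seeding with Hoechst33342, BioTracker Green Microtubule Cytoskeleton Dye, MitoTracker Red and Annexin V Alexa Fluor 680. After compound addition they were imaged on a CQ1 microscope at 37°C and 5% CO2, and CellPathfinder machine-learning gating split them into Hoechst high-intensity objects or normal cells, normal cells into healthy, pyknosed or fragmented nuclei, and pyknosed cells into mitotic or apoptotic.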

Structure (SMILES)	Population Apoptotic (%)	Population Fragmented Nuclei (%)	Population Healthy Nuclei (%)	Population Hoechst High Intensity Objects (%)	Population Membrane Permeable-Phenotype (%)	Population Mitochondria Different-Phenotype (%)	Population Mitotic Cells (%)	Population Normal (%)	Population Pyknosed Nuclei (%)	Population Tubulin-Different-Phenotype (%)
N#Cc1c(Oc2cccc(OS(=O)(=O)CCCC(F)(F)F)c2)cccc1C(F)(F)F	77% and 81%	27% and 12%	61% and 76%	3% and 0%	4% and 7%	2% and 7%	22% and 18%	96% and 99%	10	0% and 8%
Cn1cc(C(=O)OCC2CCN(CCNS(C)(=O)=O)CC2)c2ccccc21	73% and 77%	27% and 20%	63% and 71%	3% and 0%	7% and 13%	4% and 5%	26% and 22%	96% and 100%	8	5% and 6%

Same assay, conditions: human, 12 h, 1 µM, compound concentration 1 uM

Structure (SMILES)	Total Cell Count
N#Cc1c(Oc2cccc(OS(=O)(=O)CCCC(F)(F)F)c2)cccc1C(F)(F)F	220 and 109
Cn1cc(C(=O)OCC2CCN(CCNS(C)(=O)=O)CC2)c2ccccc21	226 and 110

Same assay, conditions: human, 12 h, 10 µM, compound concentration 10 uM

Structure (SMILES)	Population Apoptotic (%)	Population Fragmented Nuclei (%)	Population Healthy Nuclei (%)	Population Hoechst High Intensity Objects (%)	Population Membrane Permeable-Phenotype (%)	Population Mitochondria Different-Phenotype (%)	Population Mitotic Cells (%)	Population Normal (%)	Population Pyknosed Nuclei (%)	Population Tubulin-Different-Phenotype (%)
N#Cc1c(Oc2cccc(OS(=O)(=O)CCCC(F)(F)F)c2)cccc1C(F)(F)F	78% and 90%	27% and 14%	63% and 75%	3% and 0%	11% and 21%	8% and 4%	21% and 9%	96% and 99%	8% and 9%	7%
Cn1cc(C(=O)OCC2CCN(CCNS(C)(=O)=O)CC2)c2ccccc21	53% and 57%	36% and 18%	58% and 76%	0% and 1%	10% and 17%	5% and 13%	46% and 42%	99% and 98%	5%	5% and 9%

Same assay, conditions: human, 12 h, 10 µM, compound concentration 10 uM

Structure (SMILES)	Total Cell Count
N#Cc1c(Oc2cccc(OS(=O)(=O)CCCC(F)(F)F)c2)cccc1C(F)(F)F	222 and 112
Cn1cc(C(=O)OCC2CCN(CCNS(C)(=O)=O)CC2)c2ccccc21	252 and 137

Same assay, conditions: human, 24 h, 1 µM, compound concentration 1 uM

Structure (SMILES)	Population Apoptotic (%)	Population Fragmented Nuclei (%)	Population Healthy Nuclei (%)	Population Hoechst High Intensity Objects (%)	Population Membrane Permeable-Phenotype (%)	Population Mitochondria Different-Phenotype (%)	Population Mitotic Cells (%)	Population Normal (%)	Population Pyknosed Nuclei (%)	Population Tubulin-Different-Phenotype (%)
N#Cc1c(Oc2cccc(OS(=O)(=O)CCCC(F)(F)F)c2)cccc1C(F)(F)F	75% and 90%	25% and 12%	61% and 79%	2% and 1%	4% and 11%	2% and 3%	24% and 10%	97% and 98%	12% and 7%	3% and 7%
Cn1cc(C(=O)OCC2CCN(CCNS(C)(=O)=O)CC2)c2ccccc21	95% and 100%	26% and 17%	65% and 78%	2% and 0%	4% and 10%	2% and 5%	4% and 0%	97% and 100%	8% and 4%	3% and 6%

Same assay, conditions: human, 24 h, 1 µM, compound concentration 1 uM

Structure (SMILES)	Total Cell Count
N#Cc1c(Oc2cccc(OS(=O)(=O)CCCC(F)(F)F)c2)cccc1C(F)(F)F	263 and 130
Cn1cc(C(=O)OCC2CCN(CCNS(C)(=O)=O)CC2)c2ccccc21	263 and 144

Same assay, conditions: human, 24 h, 10 µM, compound concentration 10 uM

Structure (SMILES)	Population Apoptotic (%)	Population Fragmented Nuclei (%)	Population Healthy Nuclei (%)	Population Hoechst High Intensity Objects (%)	Population Membrane Permeable-Phenotype (%)	Population Mitochondria Different-Phenotype (%)	Population Mitotic Cells (%)	Population Normal (%)	Population Pyknosed Nuclei (%)	Population Tubulin-Different-Phenotype (%)
N#Cc1c(Oc2cccc(OS(=O)(=O)CCCC(F)(F)F)c2)cccc1C(F)(F)F	66%	26% and 9%	66% and 83%	6% and 3%	10% and 11%	8% and 0%	33	93% and 96%	7%	5% and 7%
Cn1cc(C(=O)OCC2CCN(CCNS(C)(=O)=O)CC2)c2ccccc21	92% and 64%	33% and 16%	61% and 73%	2% and 1%	11% and 12%	5% and 8%		97% and 98%	4% and 9%	4% and 8%

Same assay, conditions: human, 24 h, 10 µM, compound concentration 10 uM

Structure (SMILES)	Total Cell Count
N#Cc1c(Oc2cccc(OS(=O)(=O)CCCC(F)(F)F)c2)cccc1C(F)(F)F	252 and 130
Cn1cc(C(=O)OCC2CCN(CCNS(C)(=O)=O)CC2)c2ccccc21	281 and 150

Same assay, conditions: human, 48 h, 1 µM, compound concentration 1 uM

Structure (SMILES)	Population Apoptotic (%)	Population Fragmented Nuclei (%)	Population Healthy Nuclei (%)	Population Hoechst High Intensity Objects (%)	Population Membrane Permeable-Phenotype (%)	Population Mitochondria Different-Phenotype (%)	Population Mitotic Cells (%)	Population Normal (%)	Population Pyknosed Nuclei (%)	Population Tubulin-Different-Phenotype (%)
N#Cc1c(Oc2cccc(OS(=O)(=O)CCCC(F)(F)F)c2)cccc1C(F)(F)F	87% and 100%	17% and 16%	70% and 73%	3% and 2%	4% and 9%	0% and 4%	12% and 0%	96% and 97%	11% and 9%	3% and 7%
Cn1cc(C(=O)OCC2CCN(CCNS(C)(=O)=O)CC2)c2ccccc21	91% and 57%	20% and 13%	69% and 75%	1% and 2%	8% and 6%	3% and 5%		98% and 97%	9% and 10%	5% and 4%

Same assay, conditions: human, 48 h, 1 µM, compound concentration 1 uM

Structure (SMILES)	Total Cell Count
N#Cc1c(Oc2cccc(OS(=O)(=O)CCCC(F)(F)F)c2)cccc1C(F)(F)F	361 and 195
Cn1cc(C(=O)OCC2CCN(CCNS(C)(=O)=O)CC2)c2ccccc21	372 and 182

Same assay, conditions: human, 48 h, 10 µM, compound concentration 10 uM

Structure (SMILES)	Population Apoptotic (%)	Population Fragmented Nuclei (%)	Population Healthy Nuclei (%)	Population Hoechst High Intensity Objects (%)	Population Membrane Permeable-Phenotype (%)	Population Mitochondria Different-Phenotype (%)	Population Mitotic Cells (%)	Population Normal (%)	Population Pyknosed Nuclei (%)	Population Tubulin-Different-Phenotype (%)
N#Cc1c(Oc2cccc(OS(=O)(=O)CCCC(F)(F)F)c2)cccc1C(F)(F)F	91% and 100%	23% and 11%	64% and 77%	4% and 3%	10% and 13%	6% and 4%	8% and 0%	95% and 96%	11% and 10%	6% and 7%
Cn1cc(C(=O)OCC2CCN(CCNS(C)(=O)=O)CC2)c2ccccc21	88% and 75%		58% and 79%	1% and 3%	9% and 13%	4% and 6%	11% and 25%	98% and 97%	10%	7% and 5%

Same assay, conditions: human, 48 h, 10 µM, compound concentration 10 uM

Structure (SMILES)	Total Cell Count
N#Cc1c(Oc2cccc(OS(=O)(=O)CCCC(F)(F)F)c2)cccc1C(F)(F)F	328 and 184
Cn1cc(C(=O)OCC2CCN(CCNS(C)(=O)=O)CC2)c2ccccc21	341 and 200
